From ChEMBL document CHEMBL5523765, “Peptidic Boronic Acid Plasmodium falciparum SUB1 Inhibitors with Improved Selectivity over Human Proteasome” (J Med Chem, 2024)
Calls of active or inactive are those of the source. No cut-off for these calls is given here.

Columns and labels:
[1] = Selectivity ratio IC50 for human 20s proteasome beta5 subunit mediated chymotrypsin-like activity to IC50 for Plasmodium falciparum SUB1
[2] = molecular target: T1, Proteasome Macropain subunit MB1 (Homo sapiens, UniProt P28074); experiment: Inhibition of human 20s proteasome beta5 subunit mediated chymotrypsin-like activity using LLVY-R110 as substrate measured every three mins for 1 hr by fluorescence based SpectraMax M5e plate reader
T1 sequence (P28074 whole entry): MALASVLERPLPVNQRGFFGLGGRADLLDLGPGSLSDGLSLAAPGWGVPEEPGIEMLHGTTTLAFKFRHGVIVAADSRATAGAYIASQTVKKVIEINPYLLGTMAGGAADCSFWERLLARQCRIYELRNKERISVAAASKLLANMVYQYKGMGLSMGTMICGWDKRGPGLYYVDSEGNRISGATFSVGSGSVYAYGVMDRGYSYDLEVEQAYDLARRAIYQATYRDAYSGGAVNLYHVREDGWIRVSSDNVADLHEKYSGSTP
Procedure, shortened: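 Purified human 20S proteasome was diluted in TBS pH 7.4 to a 0.44 μM intermediate stock. Serial DMSO dilutions of inhibitor (1 μL) went into a 100 μL reaction with LLVY-R110 substrate, and 1 μL of proteasome stock was added to start.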

[3] = molecular target: T2, Subtilisin-like protease 1 (Plasmodium falciparum, UniProt O61142); experiment: Inhibition of Plasmodium falciparum SUB1
T2 sequence (O61142 whole entry): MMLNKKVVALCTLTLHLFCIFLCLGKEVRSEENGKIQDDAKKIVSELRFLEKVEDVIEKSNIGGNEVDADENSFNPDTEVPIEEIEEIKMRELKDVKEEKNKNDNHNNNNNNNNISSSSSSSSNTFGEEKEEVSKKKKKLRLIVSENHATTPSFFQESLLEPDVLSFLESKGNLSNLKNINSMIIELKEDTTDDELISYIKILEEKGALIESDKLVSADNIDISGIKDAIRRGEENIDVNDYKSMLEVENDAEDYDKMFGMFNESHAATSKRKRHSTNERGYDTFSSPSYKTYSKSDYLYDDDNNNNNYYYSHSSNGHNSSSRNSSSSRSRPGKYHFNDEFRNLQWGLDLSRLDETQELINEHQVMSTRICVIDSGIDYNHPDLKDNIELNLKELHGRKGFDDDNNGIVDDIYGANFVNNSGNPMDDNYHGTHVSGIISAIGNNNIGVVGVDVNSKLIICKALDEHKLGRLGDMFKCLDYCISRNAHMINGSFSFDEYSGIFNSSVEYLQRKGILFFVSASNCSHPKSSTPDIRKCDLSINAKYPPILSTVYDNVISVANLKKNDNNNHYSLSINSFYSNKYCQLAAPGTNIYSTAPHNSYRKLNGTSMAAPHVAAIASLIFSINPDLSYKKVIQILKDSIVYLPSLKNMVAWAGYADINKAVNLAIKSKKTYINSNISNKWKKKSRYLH
Procedure, shortened: (§1)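 Chymotrypsin-treated recombinant PfSUB1 stock (228 U/mL) was diluted 1:500 in 20 mM Tris-HCl pH 8.2, 150 mM NaCl, 12 mM CaCl2, 25 mM CHAPS. Inhibitor DMSO stocks (500 to 0.01 μM) were diluted 1:100 and preincubated with enzyme for 5 min. Fluorogenic SERA4st1F-6R12 substrate was then added (0.1 μM final), with ex 552/em 580 nm read every 3 min for 60 min.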

[4] = molecular target: T3, Subtilisin-like protease 1 (Plasmodium falciparum) (UniProt O61142); experiment: Inhibition of recombinant Plasmodium falciparum SUB1 using Ac-CKITAQDDEESC-OH as fluorogenic substrate at 1 uM pre-incubated for 5 mins followed by substrate addition and measured every 3 mins for 60 mins by fluorescence based SpectraMax M5e plate reader; settings: time 65.0 min
T3 sequence (whole entry): T2 sequence (O61142 whole entry)

[5] = molecular target: T2, Subtilisin-like protease 1; experiment: Inhibition of recombinant Plasmodium falciparum SUB1 using Ac-CKITAQDDEESC-OH as fluorogenic substrate pre-incubated for 5 mins followed by substrate addition and measured every 3 mins for 60 mins by fluorescence based SpectraMax M5e plate reader; procedure, shortened: as §1

| IC50 [2] | Structure (SMILES) | IC50 [3] | further results |
| --- | --- | --- | --- |
| 35600 nM | CC(=O)N[C@H](C(=O)N[C@H](C(=O)NCC(=O)N[C@H]1CCC(=O)OB1O)[C@@H](C)O)C1CCCC1 | 18.7 nM | Ratio IC50 [1]: 1900 |
| – | CC(C)C[C@H](NC(=O)[C@H](Cc1ccccc1)NC(=O)c1cnccn1)B(O)O | – | inhibition [4]: inactive |
| 1000 nM | CC[C@H](C)[C@H](NC(=O)[C@@H](NC(=O)c1cc(C)cc(C)c1)C1CCCC1)C(=O)NCC(=O)N[C@H]1CCC(=O)OB1O | – | – |
| – | CC(=O)N[C@H](C(=O)N[C@H](C(=O)NCC(=O)N[C@@H](C)B(O)O)[C@@H](C)O)C1CCCC1 | 9.3 nM | – |
| – | CC[C@H](C)[C@H](NC(=O)[C@@H](NC(=O)c1ccccc1)C1CCCC1)C(=O)NCC(=O)N[C@@H](C)B(O)O | – | IC50 [5]: 3.2 nM |
